The list is not random: actives were taken first. Their share in the collection is about 0.55%.
TRPML3 agonist = activates the human TRPML3 channel. HEK293 TRPML3-YFP, Fluo-8 calcium fluorescence; 100% = the carbachol control signal. activation, % at 3 µM. 220,000 compounds, 0.29% hits. AID 1448;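 active = activation above its plate's cutoff, the mean activation of the plate's test wells plus 3 SD, cut at about 12% in these data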;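 also: 0% = DMSO only wells and 100% = carbachol wells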
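Test system – HEK293 line with stable expression of human TRPML3-YFP channel · Control set – carbachol 87 µM final as high control (100%), DMSO as low control (0%) · Signal – Fluo-8 calcium dye fluorescence, ex 470-495, em 515-575 nm · Incubation – 1-h 37 °C dye load, 5-s basal, 120-s post-compound reads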
V1aR counter = counter-screen for oxytocin receptor agonists: human V1a receptor agonists; activation, % at 3 µM; P37288; 320,000 compounds, 0.25% hits; CHO-V1R cells, Fluo-8 calcium fluorescence, agonist mode; 0% DMSO, 100% 3 nM vasopressin;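 active = activation above the mean activation of all tested compounds plus 3 SD, per screening run, cut at about 20% in these data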;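 also: signal is peak over basal fluorescence ratio across a 100 second FLIPR read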
TRPN1 ag = activates the zebrafish TRPN1 channel; HEK293 zebrafish TRPN1-YFP, Fluo-8 calcium fluorescence; 100% = response to 87 µM carbachol; 220,000 compounds, 0.18% hits; activation, % at 3 µM; AID 1424;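 active = activation above its plate's cutoff, the mean activation of test wells on that plate plus 3 SD, cut at about 19% in these data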;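 also: 0% = DMSO alone and 100% = 87 µM carbachol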
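Assay system: Zebrafish TRPN1-YFP in HEK293 cells | Incubation: Dye loading 1 h at 37 °C, then 30 min room temperature | Measured by: Kinetic Fluo-8 fluorescence, ex 470-495, em 515-575 nm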
OXTR ag = activates the human oxytocin receptor | CHO-OTR cells, Fluo-8 calcium fluorescence; normalized: DMSO 0%, oxytocin 100% | activation, % at 3 µM | 320,000 compounds, 0.32% hits;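 active = activation above the mean of all tested compounds plus 3 SD, cutoff set per screening run, cut at about 20% in these data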;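 also: peak over basal fluorescence ratio from a 100 s FLIPR kinetic read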
Target sequence (P30559 whole entry, looked up): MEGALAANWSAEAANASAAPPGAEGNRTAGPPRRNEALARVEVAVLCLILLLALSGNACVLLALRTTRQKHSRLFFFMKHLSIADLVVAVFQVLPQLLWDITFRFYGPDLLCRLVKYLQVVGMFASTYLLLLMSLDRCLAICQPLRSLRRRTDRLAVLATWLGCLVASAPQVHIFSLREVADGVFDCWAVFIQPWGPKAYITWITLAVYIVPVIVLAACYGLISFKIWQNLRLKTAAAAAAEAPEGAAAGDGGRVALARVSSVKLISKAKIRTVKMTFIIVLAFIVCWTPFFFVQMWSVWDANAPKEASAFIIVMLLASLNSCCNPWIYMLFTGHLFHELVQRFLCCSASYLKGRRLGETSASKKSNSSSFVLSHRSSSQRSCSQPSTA
OXTR potentiator = human OXTR potentiation | P30559 | CHO-OTR cells, Fluo-8 calcium fluorescence, potentiator mode; 0% = oxytocin EC15, 100% = EC100 | activation, % at 3 µM | 320,000 compounds, 0.061% hits;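 active = activation above that plate's cutoff, the mean activation of tested compounds plus 3 SD, cut at about 6.6% in these data, passing the limit was not always enough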;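 also: 100% uses oxytocin at 75 nM as the full agonist control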
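test system = CHO-OTR cells, human receptor | compound = single-point 3.0 µM | schedule = 6 min compound pre-incubation at room temperature, 100 s kinetic read | signal = Fluo-8 no-wash calcium dye fluorescence, excitation 470-495 nm, emission 515-575 nm | repeats = single well per compound, singlicate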
* hit, by the source's call; nt = no result given.

SMILES	TRPML3 agonist	V1aR counter	TRPN1 ag	OXTR ag	OXTR potentiator
O=C(N/N=C/c1cc(Cl)cc(Cl)c1O)c1ccncc1	9	28*	24*	29*	-10
Cc1cc(/C=C2/C(=N)N3C(=NC2=O)SN=C3S(C)(=O)=O)c(C)n1-c1ccc(F)cc1	0	2	1	2	-13
C=CC[C@H](CC(=O)OC(C)(C)C)C(=O)OC[C@H]1CCCN1C(=O)[C@@H](CC=C)CC(=O)N(CCO)Cc1ccccc1	nt	-2	nt	-2	-10
O=C(Nc1ccc(SC(F)F)cc1)c1ccc(F)cc1	2	2	8	0	-9
OC(COCc1ccc(Cl)cc1)CN1CCN(c2ccccn2)CC1 (centres undefined)	1	1	-1	0	4
CC(=O)c1sc(NC(=O)Cc2c(F)cccc2Cl)nc1C	nt	-1	nt	-1	-2
Cc1ccc(NC(=O)CCC(=O)c2cccs2)cc1F	nt	0	nt	1	-3
CC1(C)CC[C@]2(C(=O)O)CC[C@]3(C)C(=CC[C@@H]4[C@@]5(C)CC[C@H](O[C@@H]6O[C@H](C(=O)O)[C@@H](O)[C@H](O[C@@H]7OC[C@H](O)[C@H](O)[C@H]7O)[C@H]6O)C(C)(C)[C@@H]5CC[C@]43C)[C@@H]2C1	nt	108*	nt	56*	-13
COc1cc(C(=O)NC(=S)NNC(=O)c2cnccn2)cc(OC)c1OC	0	-1	0	0	-1
O=C1C=C(O)CC(c2ccc(Cl)c(Cl)c2)C1 (centres undefined)	1	0	1	1	-12
Cc1ccc(C(=O)C(C)OC(=O)Cn2cnc3c2c(=O)n(C)c(=O)n3C)cc1 (centres undefined)	nt	2	nt	2	-3
COc1ccccc1N=C1NC(=O)/C(=C/c2ccc(N(C)C)cc2)S1	nt	24*	nt	25*	-22
CC(Oc1ccc(Br)cc1)C(=O)Nc1ccc(S(=O)(=O)N(C)C2CCN(C)CC2)cc1 (centres undefined)	nt	47*	nt	64*	-22
CCN1/C(=C/c2ccc3cccc(C)c3[n+]2CC)Sc2ccccc21	18*	11	32*	18	-11
COc1cc(/C=C/C(=O)OC(C)C(=O)Nc2c(C)n(C)n(-c3ccccc3)c2=O)ccc1O (centres undefined)	nt	0	nt	0	-8
COc1ccc(CCn2c(C)c(C(C)=O)c3cc(OC(=O)c4ccco4)ccc32)cc1OC	1	5	1	-1	-3
Nc1c(C(=O)c2ccc(Cl)cc2)sc2nsc(SCCN3CCOCC3)c12	11	5	23*	5	-8
Cc1ccc(NC(=O)CN(C)C(=O)Cn2ccsc2=N)cc1	1	1	1	0	0
COc1ccc(C2C=C(c3ccccc3)Nc3nc(CCCO)nn32)cc1 (centres undefined)	0	-1	0	-1	-15
COc1ccc(C(C(=O)NC2CCCC2)N(CC2CCCO2)C(=O)Cc2cccs2)cc1OC (centres undefined)	0	1	-1	-1	0
Cc1ccc(C(=O)NC(=S)NNC(=O)c2ccccc2)cc1	nt	89*	nt	82*	-23
O=C(NCc1cccc(C(F)(F)F)c1)c1cccc2c1C(=O)c1ccc(N3CCC(Cc4ccccc4)CC3)cc1S2(=O)=O	nt	24*	nt	23*	-11
COc1cccc(CCNC(=O)c2ccc(OC)c(OC3CCN(C(C)C)CC3)c2)c1	nt	0	nt	-1	-5
Nc1ccn(Cc2ccc(F)cc2)n1	0	1	-1	0	-6
COc1cc(/C=C(\C#N)c2nc3c(s2)CCCC3)ccc1O	11	57*	6	60*	-24
SMILES	TRPML3 agonist	V1aR counter	TRPN1 ag	OXTR ag	OXTR potentiator
COc1ccc(NS(=O)(=O)c2cccc(C(=O)N/N=C/c3cn(-c4ccccc4)nc3-c3ccccc3)c2)cc1	0	-1	0	-1	-1
CSCCC(=O)N1CCC(CCC(=O)NC2CC2)CC1	nt	0	nt	1	0
O=C1[C@H]2[C@@H](/C=C/c3ccccc3)N3C(=O)CN(Cc4ccccn4)C(=O)[C@@]3(Cc3ccccc3)[C@H]2C(=O)N1c1ccccc1	nt	0	nt	0	0
O=[N+]([O-])c1ccc(/C=C/C2=NN(c3ccccc3)C(c3ccco3)C2)o1 (centres undefined)	21*	nt	23*	nt	nt
COc1cc(Br)c(C2C(C#N)=C(N)Oc3n[nH]c(-c4cccnc4)c32)cc1OC (centres undefined)	0	1	0	0	-11
O=C(c1ccc([N+](=O)[O-])cc1)N(Cc1ccc(Cl)cc1)N1C(=O)CCCC1=O	87*	0	27*	-1	-2
CC1(c2ccc(OC(F)F)cc2)NC(=O)N(CC(=O)Nc2cccnc2Cl)C1=O (centres undefined)	nt	48*	nt	60*	-22
O=C1CCN2C=Nc3cccc4ccc1c2c34	8	29*	7	38*	-14
CN(C)c1ccc(/C=C2\Oc3ccc(C#Cc4cccc(N)c4)cc3C2=O)cc1	nt	41*	nt	41*	-13
CCCC(=O)Nc1cc(S(=O)(=O)N2CCCCC2)ccc1N1CCOCC1	nt	0	nt	1	0
O=C(Nc1cc(S(=O)(=O)N2CCCCC2)ccc1Cl)c1ccccc1NS(=O)(=O)c1ccc(F)cc1	13*	7	19*	10	-10
O=C(CCN1C(=O)/C(=C\c2ccccc2)SC1=S)NNC(=O)c1ccccc1O	nt	9	nt	12	-30
COc1ccc(OC)c(NC(=O)C(=O)NNC(=O)C23CC4CC(CC(C4)C2)C3)c1	27*	13	43*	5	-15
O=C(NCc1cccc(F)c1)c1cccc2c1C(=O)c1ccc(N3CCCC3)cc1S2(=O)=O	nt	26*	nt	20*	-7
CCOc1ccc(-c2c(C(=O)N/N=C/c3ccsc3)nnn2-c2nonc2N)cc1	nt	21*	nt	29*	-9
N#CCCn1nc(-c2ccccc2)cc1Nc1ccccc1NC(=O)C(F)(F)F	2	13	0	3	-8
O=C(Nc1ccc(NC(=O)c2ccc(Cl)c(S(=O)(=O)N3CCOCC3)c2)cc1)c1ccccc1	nt	1	nt	1	-5
CCC(NC(=O)Nc1cc(C)on1)(C(F)(F)F)C(F)(F)F	1	-2	-1	-3	-13
COc1cc(/C=C(/C#N)C(=O)NC(C)c2ccccc2)cc(OC)c1O (centres undefined)	nt	7	nt	9	-5
O=[N+]([O-])c1ccc(N=Nc2c(Cl)cc(O)cc2Cl)cc1	16*	13	20*	18	-9
CCN1C/C(=C/c2ccc(N3CCOCC3)cc2)C(=O)/C(=C/c2ccc(N3CCOCC3)cc2)C1	11	22*	9	26*	-12
CCc1ccc(Cn2nnc(C(=O)Nc3ccc(OC)cc3OC)c2N)cc1	2	24*	7	29*	-6
C/C(=N\Nc1ccc(C(=O)O)cc1)c1ccc(Cl)s1	nt	34*	nt	24*	-16
CCOC(=O)C1CCCN(C(=O)c2cc(CN3C(=O)c4ccccc4C3=O)ccc2OC)C1 (centres undefined)	nt	1	nt	-1	6

Screens (PubChem)
